In the library only some 2.3% were active in any assay of this set; here they are far more common.
MCL1 BIM primary – inhibitors of MCL1 binding to BIM-BH3, primary screen, biochemical, fluorescence polarization. Induced myeloid leukemia cell differentiation protein Mcl-1 (Homo sapiens), Q07820. GST-MCL1 / FITC-Bim-BH3 fluorescence polarization. inhibition, % at 10.9 µM. 0.68% of 320,000 active;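 active = inhibition above the mean inhibition of all tested compounds plus 3 SD, set per campaign, cut at about 40% in these data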;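 note: higher means more loss of mP so more displacement of Bim peptide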
Target sequence (Q07820 whole entry, looked up): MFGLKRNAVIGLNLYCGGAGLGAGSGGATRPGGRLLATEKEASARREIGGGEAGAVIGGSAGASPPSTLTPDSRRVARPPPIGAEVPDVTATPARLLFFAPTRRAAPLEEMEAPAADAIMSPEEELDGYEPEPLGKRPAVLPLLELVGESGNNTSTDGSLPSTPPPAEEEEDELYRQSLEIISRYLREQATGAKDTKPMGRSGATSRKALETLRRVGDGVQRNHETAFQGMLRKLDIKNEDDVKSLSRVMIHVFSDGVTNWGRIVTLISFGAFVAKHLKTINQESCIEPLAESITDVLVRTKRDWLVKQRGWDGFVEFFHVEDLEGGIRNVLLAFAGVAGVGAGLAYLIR
Mcl-1 Bim block – inhibitors of Bim peptide binding to Mcl-1, primary screen, biochemical, bead-based flow cytometry, multiplex; Bim peptide-Mcl-1 binding; Induced myeloid leukemia cell differentiation protein Mcl-1 (Homo sapiens), Q07820; inhibition, % at 10 µM; 0.1% of 190,000 active; in the data active = inhibition above about 40%
T cell HTS – modulators of CD8 T cell-vesicle binding, primary screen, mouse 2C CD8+ T cells, flow cytometry | 2C CD8+ T cell-vesicle binding; active compounds read low | response (vesicle binding), % at 7 µM | 0.068% of 330,000 active | AID 2052, 2009;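 active = response, share of CD8 T cells binding vesicles, and their 90th percentile fluorescence all below set limits, cut at about 80% in these data, passing the limit was not always enough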;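 note: values below 100% mean blocked vesicle binding to the CD8+ T cells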
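Material: murine 2C transgenic CD8+ T lymphocytes / Also added: QL9-peptide-loaded Drosophila micro-vesicles bearing Ld, ICAM-1 and B7-1 / Schedule: binding step 1.5 h, 37 °C, antibody labelling 20 min, ice / Signal: flow cytometry, PE anti-B7-1 (FL2) versus Alexa647 anti-CD8 (FL8), PFA-fixed / Evaluation: percent CD8+ FL2 mean versus row control / Benchmarks: naked versus QL9-loaded vesicles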
Mcl1 Noxa PPI – Mcl-1/Noxa binding inhibitors, primary screen, biochemical, TR-FRET, 1536-well; TR-FRET Mcl-1/Noxa peptide binding, 2 h; inhibition, % at 21.7 µM; 1.5% of 220,000 active; AID 1022, 2008;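 active = compounds that cut the protein-peptide binding signal by more than 50% relative to plate controls in a single-dose test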;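 note: His-tagged Mcl-1 with rhodamine Noxa BH3 peptide and terbium anti-His antibody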
Pemphigus Ab inh – inhibitors of pemphigus antibody binding to DSG3, primary screen, biochemical, bead-based, flow cytometry, scFv-GFP; Desmoglein-3 (Homo sapiens), P32926; DSG3-coupled beads, scFv-anti-DSG3-GFP binding; active compounds read low; binding (percent of control), % at 10 µM; 0.48% of 310,000 active; AID 588358, 2011;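 active = binding more than 3 SD below its plate's average and above zero; inconclusive = below that plate limit but binding exactly zero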;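 note: hits lower antibody fragment binding to DSG3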
Mcl1 Bid PPI – Mcl-1/Bid binding inhibitors, primary screen, biochemical, TR-FRET, 1536-well | TR-FRET Mcl-1/Bid-Dy647 peptide binding | inhibition, % at 21.7 µM | Induced myeloid leukemia cell differentiation protein Mcl-1 (Homo sapiens), Q07820 | 0.97% of 220,000 active | AID 1021, 2008;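 active = compounds that cut the binding signal by more than half at the single screening dose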;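 note: His-tagged Mcl-1 with europium anti-His antibody binding Bid BH3 peptide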
Bcl-xL conf – Bcl-xL inhibitors blocking Bim BH3 binding, confirmation, counter-screen for MCL1 inhibitor project, biochemical, fluorescence polarization; 54% of 1,700 active; GST-Bcl-xL / FITC-Bim BH3 peptide FP binding; shares compounds with MCL1 BIM primary; inhibition, % at 10.9 µM; AID 2166, 2009;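 active = inhibition above a cutoff equal to the mean inhibition of all tested compounds plus 3 SD, cut at about 30% in these data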
Target sequence (Q07817 whole entry, looked up): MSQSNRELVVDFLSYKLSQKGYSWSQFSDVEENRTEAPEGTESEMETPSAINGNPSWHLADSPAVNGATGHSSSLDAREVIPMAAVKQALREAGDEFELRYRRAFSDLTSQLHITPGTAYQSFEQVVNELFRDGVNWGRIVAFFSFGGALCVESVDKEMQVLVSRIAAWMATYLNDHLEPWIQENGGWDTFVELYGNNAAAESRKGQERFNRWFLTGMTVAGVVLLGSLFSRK
MCL1 inh confirm – inhibitors of MCL1 binding to BIM-BH3, confirmation, biochemical, fluorescence polarization, triplicate; shares compounds with MCL1 BIM primary; 61% of 1,700 active; inhibition, % at 10.9 µM; GST-MCL1 / FITC-Bim-BH3 fluorescence polarization;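 active = inhibition above the average of all tested compounds plus 3 SD, cut at about 40% in these data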
A number is an active result; – = inactive; ? = inconclusive; · = no result shown; + = active, no number.

SMILES	MCL1 BIM primary	Mcl-1 Bim block	T cell HTS	Mcl1 Noxa PPI	Pemphigus Ab inh	Mcl1 Bid PPI	Bcl-xL conf	MCL1 inh confirm
Cc1ccc(NC(=O)CC2S/C(=N/N=C3/NC(=O)CS3)NC2=O)cc1 (stereo not given)	–	–	–	–	–	–	·	·
Cc1oc(-c2cccs2)nc1CN1CCN(C(C)C)C(CCO)C1 (stereo not given)	49	–	–	–	–	–	–	–
O=C1c2cccc(O)c2C(=O)c2c(O)cccc21	158	–	–	–	·	–	81	97
COc1cc2c(cc1OC)C(c1cc(Br)ccc1O)N(C(C)=O)CC2 (stereo not given)	–	·	–	·	–	·	·	·
N#CC(c1nc2ccccc2nc1N1CCCC1)S(=O)(=O)c1ccccc1 (stereo not given)	70	–	–	–	–	–	75	76
Cc1cc(/C=N/NC(N)=S)c(O)c(/C=N/NC(N)=S)c1	+	·	–	–	–	–	189	+
N#Cc1cc2c(=O)n3ccccc3nc2n(Cc2ccco2)c1=NC(=O)c1ccco1	75	–	–	–	–	–	–	–
COc1cc(Nc2nc3c(N)cc(C(F)(F)F)cc3nc2-c2ccccc2)cc(OC)c1OC	·	·	·	·	–	·	·	·
N#CC1=C(N)Oc2cc(O)c(Cl)cc2C1c1ccccc1F (stereo not given)	57	·	–	·	–	·	91	118
CC1=CN(S(=O)(=O)c2ccc(C)cc2)C[C@@H]2[C@H]3CC[C@H](C3)[C@H]12	·	·	·	·	–	·	·	·
CCCCCN(C(=O)CCC(=O)OCC(=O)NCc1cccc(OC)c1)c1c(N)n(CCCC)c(=O)[nH]c1=O	–	·	–	·	–	·	·	·
Nc1ccc(-c2c3ccc(=O)cc-3oc3cc(O)ccc23)cc1C(=O)O	117.9	·	–	·	–	·	104.1	111.9
CCOc1ccc(CCN2CN(C3CCCCC3)CNC2=S)cc1OCC	–	·	–	–	·	–	·	·
Cc1cc(/C=C(\C#N)c2nc3ccccc3[nH]2)c(C)n1C	122.2	–	–	–	–	–	127.2	149.4
CN(Cc1ccccc1F)C(=O)c1ccc2c(=O)n3c(nc2c1)CCC3	–	·	–	·	–	·	·	·
Cc1ccc(Sc2cc(C(=O)NCCCN(C)C)c3ccccc3n2)cc1	86	·	–	·	–	·	–	–
Cc1ncsc1CCOC(=O)c1ccc([N+](=O)[O-])cc1	–	–	–	–	–	–	·	·
O=C(Nc1cc([N+](=O)[O-])c2[nH]c(=O)c3ccccc3c2c1)C(F)(F)F	·	·	·	·	–	·	·	·
O=C(/C=C/c1ccco1)N(c1ccccn1)c1ccccn1	56	–	–	62	–	–	–	53
CC(=O)c1cccc(S(=O)(=O)N2CCC(C(=O)Nc3cccc(C(=O)NC4CC4)c3)CC2)c1	–	·	–	·	–	·	·	·
CCC(=O)NCCn1c(C)cc2ccccc21	–	–	–	–	–	–	·	·
O=C(COc1ccc(NC(=O)c2ccccc2)cc1)c1ccccc1	–	·	–	·	–	·	·	·
O=C(O)c1ccc2c(c1)[C@@H]1C=CC[C@@H]1[C@H](c1ccccn1)N2	86.3	·	–	·	·	·	50.4	85.2
CCOC(=O)c1ccc(COC(=O)c2ccc3c(c2)-c2ccccc2C3=O)cc1	–	–	–	–	–	–	·	·
CN(CCc1ccccc1)C(=O)c1ccc(NC(=O)Cc2cccc(NC(=O)C3CCN(C(=O)c4ccccc4)CC3)c2)cc1	·	·	·	·	–	·	·	·
SMILES	MCL1 BIM primary	Mcl-1 Bim block	T cell HTS	Mcl1 Noxa PPI	Pemphigus Ab inh	Mcl1 Bid PPI	Bcl-xL conf	MCL1 inh confirm
COc1ccccc1NC(=O)COC(=O)c1ccc(N2CCCC2=O)cc1	–	·	–	·	·	·	·	·
Cc1ccc(/C=C/C(=O)Nc2cccc3cccnc23)o1	83.8	–	–	–	–	–	32.2	40.4
CC1(C)CC(=O)C/C(=N\NC(=S)NCc2ccccc2)C1	–	–	–	–	–	–	·	·
COc1ccc(OC)c2[nH]c(=O)c(CCNS(=O)(=O)c3ccc(Cl)cc3)cc12	44.2	–	–	–	–	–	–	–
O=C(COC(=O)Cn1cnc2ccccc21)Nc1ccc(Br)cc1	·	·	·	·	–	·	·	·
CCc1ccc(C(=O)Cc2cc3cccc(OC)c3oc2=O)cc1	–	·	–	·	–	·	·	·
CCOc1ccccc1N1CN(C2CCCCC2)CNC1=S	51.7	·	–	–	–	–	–	–
CCOC(=O)CCNC(=O)Nc1cc2nc(C)n(Cc3cccc(Cl)c3)c2nc1C	–	·	–	·	–	·	·	·
CCNc1nc(NCc2ccccc2)nc(SCC(N)=O)n1	–	–	–	–	–	–	·	·
Nc1c2c(nc3ccc(Br)cc13)N(c1ccccc1)CC2	–	–	–	–	–	–	·	·
COc1cc(C(=S)N2CCN(c3ccccc3Cl)CC2)cc(O)c1O	58.4	–	–	59.8	–	–	33.9	71.2
CCOC(=O)N1CCc2c(sc(NC(=O)CCS(=O)(=O)c3ccccc3)c2C(N)=O)C1	48	·	–	·	–	·	–	–
CC(=O)Nc1ccc(S(=O)(=O)N(C#N)c2nc(C)cc(C)n2)cc1	–	·	–	·	–	·	·	·
Nc1ncccc1OCc1ccc(Cl)c(Cl)c1	–	·	–	–	–	–	·	·
COc1ccc(S(=O)(=O)Nc2cc(SCC(=O)O)c(O)c3ccccc23)cc1	·	·	–	·	–	·	–	·
Cc1cc(C=C2C(=O)c3ccccc3C2=O)c(C)n1C	70.7	–	–	–	–	–	33.6	55.4
CC(C)(C)c1ccc(C(=O)Nc2cccc3ncccc23)cc1	90.0	·	–	·	–	·	116.4	143.2
CSc1nc(N)nc(C(C)C)n1	66	·	–	–	–	–	–	–
O=C1c2cccc3c(N4CCCCC4)ccc(c23)C(=O)N1c1ccc(O)cc1	68.5	–	–	–	–	–	59.6	71.5
O=C(CCC1N=C2c3ccccc3N=C(SCc3ccccc3Cl)N2C1=O)NCc1ccco1 (stereo not given)	–	–	–	–	–	–	·	·
Cc1c2ccccc2nc2c(F)c(NC(C)C)c(F)c(F)c12	139.0	–	–	–	–	–	130.9	150.6
CCN(C(=O)c1ccc(NC(=O)C2CCCCC2C(=O)O)cc1)c1ccccc1 (stereo not given)	·	·	·	·	–	·	·	·
COc1ccccc1N(CC(=O)NCc1ccco1)S(=O)(=O)c1ccc(C)cc1	46.7	·	–	·	-59.7	·	33.1	79.0
